# ChEMBL document CHEMBL1122377, “Nitrogen bridgehead compounds. 38. New antiallergic 4H-pyrido[1,2-a]pyrimidin-4-ones. 3” (1983)
# Tested on: Rattus norvegicus
# Assay: Antiallergic activity after os administration using rat reaginic passive cutaneous anaphylaxis (PCA) test; insignificant activity; per os 10e3 umol/kg exhibited 31% protection
# Assay type: functional
# Details: not given
row,Compound,Activity
1,CCOC(=O)c1cnc2n(c1=O)C(C)CCC2C(=O)Nc1ccccc1 (stereo unspecified),31%

# Tested on: Rattus norvegicus
# Assay: Antiallergic activity after intravenous administration using rat reaginic passive cutaneous anaphylaxis (PCA) test.
# Assay type: functional
# Details: not given
# Summary of the method: (§1)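 Inhibition in the rat reaginic PCA test after dosing; significance of each value judged by Student's t test.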
row,Compound,ID50
1,CC1CCC(=NNc2ccccc2)c2ncc(C(=O)O)c(=O)n21 (stereo in doubt),0.3 µM/kg

# Same assay, conditions: Rattus norvegicus, iv; read-out: ID50 (the source's name)
row,Compound,ED50
1,CC1CC=C(Nc2ccccc2)c2ncc(C(=O)O)c(=O)n21 (stereo unspecified),2.1 µmol/kg
2,CC1CC=C(N(C)c2ccccc2)c2ncc(C(=O)O)c(=O)n21 (stereo unspecified),> 100 µmol/kg
3,CC1CC=C(Nc2ccc(F)cc2)c2ncc(C(=O)O)c(=O)n21 (stereo unspecified),8.6 µmol/kg
4,CC1CC=C(Nc2ccccc2C(=O)O)c2ncc(C(=O)O)c(=O)n21 (stereo unspecified),0.66 µmol/kg
5,CCc1nc2n(c(=O)c1C(=O)O)C(C)CC/C2=N\O (stereo unspecified),> 100 µmol/kg
6,CC1CCC(=NNc2ccccc2)c2ncc(C(=O)O)c(=O)n21 (stereo in doubt; 2),0.6 µmol/kg
7,CC1CC=C(Nc2ccc(C(=O)O)cc2)c2ncc(C(=O)O)c(=O)n21 (stereo unspecified),3.5 µmol/kg
8,C[C@H]1CC=C(Nc2ccccc2)c2ncc(C(=O)O)c(=O)n21,1.2 µmol/kg
9,Cc1nc2n(c(=O)c1C(=O)O)C(C)CC/C2=N\O (stereo unspecified),> 100 µmol/kg
10,CC1CC=C(Nc2ccc(O)cc2)c2ncc(C(=O)O)c(=O)n21 (stereo unspecified),2.93 µmol/kg
11,Cc1cccc(NC2=CCC(C)n3c2ncc(C(=O)O)c3=O)c1 (stereo unspecified),0.74 µmol/kg
12,CC1CC=C(Nc2cccc(C(=O)O)c2)c2ncc(C(=O)O)c(=O)n21 (stereo unspecified),0.62 µmol/kg
13,CC1CC=C(Nc2cccc(F)c2)c2ncc(C(=O)O)c(=O)n21 (stereo unspecified),1.4 µmol/kg
14,CC1CC/C(=N\O)c2ncc(C(=O)O)c(=O)n21 (stereo unspecified),19.4 µmol/kg
15,CC1CCC(C(=O)Nc2ccccc2)c2ncc(C(=O)O)c(=O)n21 (stereo unspecified),0.56 µmol/kg
16,CC(=O)c1cccc(NC2=CCC(C)n3c2ncc(C(=O)O)c3=O)c1 (stereo unspecified),0.36 µmol/kg
17,CCO/N=C1\CCC(C)n2c1ncc(C(=O)OCC)c2=O (stereo unspecified),41.2 µmol/kg
18,O=C(O)c1cc(=O)c2c(OCC(O)COc3cccc4oc(C(=O)O)cc(=O)c34)cccc2o1 [CROMOLYN SODIUM],1 µmol/kg
19,Cc1ccccc1NC1=CCC(C)n2c1ncc(C(=O)O)c2=O (stereo unspecified),5.4 µmol/kg
20,CC1CCCc2ncc(C(=O)O)c(=O)n21 (stereo unspecified),240 µmol/kg
21,CC1CCC(/C(S)=N/c2ccccc2)c2ncc(C(=O)O)c(=O)n21 (stereo unspecified),9.1 µmol/kg
22,CCO/N=C1\CCC(C)n2c1ncc(C(=O)O)c2=O (stereo unspecified),24.3 µmol/kg
23,C[C@@H]1CC=C(Nc2ccccc2)c2ncc(C(=O)O)c(=O)n21,100 µmol/kg
24,CC1CC/C(=N\N)c2ncc(C(=O)O)c(=O)n21 (stereo unspecified),42 µmol/kg
25,CCOC(=O)c1cnc2n(c1=O)C(C)CC/C2=N\O (stereo unspecified),100 µmol/kg

# Tested on: Rattus norvegicus
# Assay: Antiallergic activity after os administration using rat reaginic passive cutaneous anaphylaxis (PCA) test.
# Assay type: functional
# Details: not given
# Summary of the method: as §1
row,Compound,Activity
1,CC1CCC(/C=N/c2ccccc2)=C2NC=C(C(=O)O)C(=O)N21 (stereo unspecified),47%

# Same assay, conditions: read-out: ID50 (the source's name)
row,Compound,ED50
1,CC1CC=C(Nc2ccc3ccccc3c2)c2ncc(C(=O)O)c(=O)n21 (stereo unspecified),30.8 µmol/kg
2,CC1CC=C(Nc2ccc(C(=O)O)cc2)c2ncc(C(=O)O)c(=O)n21 (stereo unspecified),277 µmol/kg
3,CC1CC=C(Nc2ccc(O)cc2)c2ncc(C(=O)O)c(=O)n21 (stereo unspecified),100 µmol/kg
4,CC1CC=C(Nc2cccc(C(=O)O)c2)c2ncc(C(=O)O)c(=O)n21 (stereo unspecified),92.6 µmol/kg

# Tested on: Rattus norvegicus
# Assay: Antiallergic activity after iv administration using rat reaginic passive cutaneous anaphylaxis (PCA) test;ins means insoluble.
# Details: not given
row,Compound,ID50
1,CC1CCC(C(=O)N(C)C)c2ncc(C(=O)O)c(=O)n21 (stereo unspecified),Insoluble
2,CC1CCC(Nc2ccccc2)c2ncc(C(=O)O)c(=O)n21 (stereo unspecified),Insoluble

# Tested on: Rattus norvegicus
# Assay: Antiallergic activity after iv administration using rat reaginic passive cutaneous anaphylaxis (PCA) test;Compound is toxic at 100 umol/kg.
# Details: not given
row,Compound,ID50
1,CC1CC=C(Nc2cccc(Br)c2)c2ncc(C(=O)O)c(=O)n21 (stereo unspecified),10 µmol/kg
2,CC1CC=C(Nc2cccc(I)c2)c2ncc(C(=O)O)c(=O)n21 (stereo unspecified),10 µmol/kg
